Screening data deposited in PubChem BioAssay by Johns Hopkins Ion Channel Center.
MrgX1 agonist – activates human MrgX1 receptor signaling; B-score at 10 µM; Q96LB2; hit rate 0.44% among 310,000; MrgX1-HEK293 cells, Fluo-4 calcium fluorescence, agonist mode; hits give high values; AID 588627;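 active = calcium response B-score plate-corrected fluorescence ratio at least 3 library SD, with starting fluorescence B-score inside 5 SD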
Target sequence (Q96LB2 whole entry, looked up): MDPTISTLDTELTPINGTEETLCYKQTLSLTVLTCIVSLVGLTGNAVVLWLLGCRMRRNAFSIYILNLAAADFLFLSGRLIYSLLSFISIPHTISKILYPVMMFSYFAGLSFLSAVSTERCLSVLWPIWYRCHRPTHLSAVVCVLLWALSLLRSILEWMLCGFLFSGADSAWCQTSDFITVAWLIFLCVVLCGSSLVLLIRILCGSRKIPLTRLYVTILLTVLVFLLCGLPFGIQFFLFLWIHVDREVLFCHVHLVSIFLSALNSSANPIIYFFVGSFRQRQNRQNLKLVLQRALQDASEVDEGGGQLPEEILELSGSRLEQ
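System – MrgX1-expressing HEK293 cells · Incubation – cells plated overnight, dye loaded 0.5 h 37 °C, 0.5 h room temperature · Technique – kinetic Fluo-4 NW fluorescence of intracellular calcium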
RGS4 block – inhibitors of human RGS4; P49798; HEK293 M3R/RGS4 inducible, Fluo-4 calcium flux; hits give high values; triggered by carbachol at its EC20; B-score at 10 µM; hit rate 0.45% among 310,000;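 active = B-score, a plate-corrected calcium signal, over three deviations above library mean, with baseline fluorescence within five deviations of library mean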;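 note: RGS4 expression induced by doxycycline in cells with stable M3 receptor; B-score is computed from the integrated fluorescence ratio over baseline after carbachol; higher B-score means a larger calcium signal and so more RGS4 inhibition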
Target sequence (P49798 whole entry, looked up): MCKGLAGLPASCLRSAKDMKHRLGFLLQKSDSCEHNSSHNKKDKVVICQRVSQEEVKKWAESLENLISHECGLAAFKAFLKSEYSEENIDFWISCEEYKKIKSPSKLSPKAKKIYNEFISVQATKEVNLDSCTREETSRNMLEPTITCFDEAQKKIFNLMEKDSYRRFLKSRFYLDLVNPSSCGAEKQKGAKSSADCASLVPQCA
MrgX1 PAM – allosterically activates human MrgX1 receptor signaling. MrgX1-HEK293, Fluo-4 calcium flux, FDSS; hits give high values. AID 588675. B-score at 10 µM. Q96LB2. hit rate 0.63% among 310,000;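 active = plate-corrected calcium response at least 3 library SD above typical, normal starting fluorescence, not activating the receptor alone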;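 note: compound read alongside a low EC10 to EC30 dose of BAM8-22 agonist; peak minus trough fluorescence over baseline measured at the second addition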
MrgX1 antag – blocks BAM8-22 activation of human MrgX1 receptor; hit rate 1.3% among 310,000; B-score at 10 µM; MRGX1-HEK293 calcium flux, Fluo-4, BAM8-22 antagonism; hits give low values; Q96LB2;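 active = calcium-response B-score plate-corrected more than 3 library SD below zero, starting fluorescence within 5 deviations, no agonist response on first addition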;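 note: peak minus trough fluorescence over baseline after final BAM8-22 challenge near maximal dose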
RGS4 act – RGS4 potentiation or activation | HEK293 M3R/inducible RGS4, carbachol calcium flux Fluo4; hits give low values | B-score at 10 µM | hit rate 0.92% among 310,000 | AID 463111;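 active = B-score of the integrated calcium signal more than 4 SD below the library mean, with starting fluorescence not abnormally high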;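 note: negative B-score means reduced calcium response which marks RGS4 activation or potentiation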
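test system = HEK293 cells with stable M3R and inducible RGS4 | schedule = recording 10 s baseline at 1 Hz, 100 s post-agonist | technique = Fluo4-AM (2 µM) calcium-flux fluorescence, kinetic read | measure = Agonist-evoked peak-minus-minimum fluorescence over baseline, integrated ratio, B score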
MrgX1 antag conf – reconfirmed antagonist of human MrgX1 receptor signaling. shares compounds with MrgX1 antag. MrgX1-HEK293, BAM8-22 calcium flux, Fluo-4; hits give low values. remaining BAM8-22 calcium response % of control (hits give low values), % at 10 µM. hit rate 19% among 2,300. AID 602420;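 active = remaining agonist calcium response no higher than 100% minus 3 SD of agonist-only control wells, with starting fluorescence near control levels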;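 note: agonist BAM8-22 given at a near maximal EC90 to ECmax level; peak minus minimum fluorescence divided by baseline after agonist addition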
HEK293 Ca flux – counter-screen for MrgX1 antagonists: effect in parental HEK293 cells; hit rate 2% among 4,000; AID 624111; fluorescence ratio F(max-min)/F0 at 10 µM; shares compounds with MrgX1 antag; Fluo-4 calcium fluorescence, FDSS;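 active = duplicate-averaged calcium fluorescence ratio at least three times the standard deviation of buffer wells, a nonspecific response in parental cells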
HEK293 Ca counter – activity in parental HEK293 cells without MrgX1; parental HEK293 calcium flux, Fluo-4 fluorescence ratio; hits give high values; hit rate 0.4% among 4,000; shares compounds with MrgX1 antag; fluorescence ratio F(max-min)/F0 at 10 µM; AID 624114;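 active = calcium fluorescence ratio, averaged over duplicates, at least 3 SD of the buffer-well ratio, meaning a nonspecific response in receptor-free cells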;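 note: untransfected parental HEK293 lacking MrgX1 used as counterscreen for MrgX1 allosteric activators; fluorescence change taken during the second addition on a kinetic imager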
HEK293 Ca cntr2 – MrgX1 activator counter-screen hit in parental HEK293 cells | Fluo-4 calcium fluorescence (FDSS); hits give high values | fluorescence ratio F(max-min)/F0 at 10 µM | hit rate 8.7% among 4,000 | shares compounds with MrgX1 antag;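 active = calcium fluorescence ratio at least three times the spread of buffer wells, meaning a non-specific response in parental cells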
An asterisk follows results filed as active; i = inactive; nt = no result given. In the library only some 3.5% were active in any assay of this set; here they are far more common.

SMILES	MrgX1 agonist	RGS4 block	MrgX1 PAM	MrgX1 antag	RGS4 act	MrgX1 antag conf	HEK293 Ca flux	HEK293 Ca counter	HEK293 Ca cntr2
Cc1ccc(-n2c(SCC(=O)N3CCCCC3)nc(O)cc2=O)cc1	i	i	i	i	i	nt	nt	nt	nt
COc1cccc(C2c3c(-c4ccccc4O)n[nH]c3C(=O)N2Cc2ccco2)c1 (centres undefined)	i	i	i	i	i	nt	nt	nt	nt
C=CCn1c(N2CCCC2)nc2c1c(=O)[nH]c(=O)n2C	i	i	i	-8.7*	i	i	i	i	i
Brc1cccc(C2Nc3cccc4cccc(c34)N2)c1	i	i	i	i	i	nt	nt	nt	nt
CCN(CC)S(=O)(=O)c1cc(NC(=O)CN2C(=O)NC3(CCCc4ccccc43)C2=O)ccc1C (centres undefined)	i	i	i	-6.1*	i	85%*	i	i	i
O=C(Cc1ccc2c(c1)OCCO2)c1c(O)cc(O)cc1O	i	i	i	-5.2*	i	71%*	i	i	i
Cc1sc2nc(SCC(=O)N3CCCC3)[nH]c(=O)c2c1C	i	i	i	i	i	nt	nt	nt	nt
CC1(C)CC2CC(C)(CN2C(=O)c2ccc([N+](=O)[O-])cc2)C1 (centres undefined)	i	i	i	i	i	nt	nt	nt	nt
COC(=O)CC1COc2ccccc2N1C(=O)c1cc(OC)c(OC)c(OC)c1 (centres undefined)	i	i	i	-5*	i	i	i	i	i
Cc1ccc2cc(/C=N/NC(=O)c3ccc(F)cc3)c(Cl)nc2c1	i	i	i	i	i	nt	nt	nt	nt
COc1cc(N)c(C(O)c2nccc3cc(OC)c(OC)cc23)cc1OC (centres undefined)	i	i	i	i	i	nt	nt	nt	nt
NC(=O)C1CCN(C(=O)NC2CC(=O)N(c3ccc4c(c3)OCCO4)C2)CC1 (centres undefined)	i	i	i	-6.9*	i	i	i	i	i
CCCC1C(C#N)=C(N)Oc2n[nH]c(C(C)(C)C)c21 (centres undefined)	i	i	i	-5.1*	i	i	i	i	i
COc1cc(NC(=O)c2ccccc2)c(OC)cc1NC(=O)CN1CCOCC1	i	i	i	i	i	nt	nt	nt	nt
Cc1cc(N2C(=O)CC(N3CCN(c4ccc(C(=O)c5cccs5)cc4)CC3)C2=O)no1 (centres undefined)	i	i	i	-5*	i	i	i	i	i
CCOc1ccccc1N(CC(=O)OC)S(C)(=O)=O	i	i	i	-6.2*	i	i	i	i	i
Cc1nnc(-c2cnn(-c3ccccc3)c2N)n1Cc1cccc(C(F)(F)F)c1	i	i	i	i	i	nt	nt	nt	nt
COCCn1nnnc1C(c1ccc(C(F)(F)F)cc1)N1CCOCC1 (centres undefined)	i	i	i	-5.6*	i	i	i	i	i
CCN(CC)S(=O)(=O)c1cccc(-c2nnc(SCC(N)=O)n2C)c1	i	i	i	-6.7*	i	84%*	i	i	i
COc1cc(CNCc2cccs2)ccc1OCc1cccs1	i	i	i	i	i	nt	nt	nt	nt
O=C(Nc1cccnc1)c1cc(-c2ccc(Br)cc2)on1	i	i	i	-8.7*	i	i	i	i	i
CC(C)c1ccc(C(=O)CSc2ncn[nH]2)cc1	i	i	i	i	i	nt	nt	nt	nt
Cc1cccc(N(CC(=O)NCCSc2nc3ccccc3s2)S(=O)(=O)c2ccccc2)c1	i	i	i	i	i	nt	nt	nt	nt
